≈ marks a conversion by molar mass, not a printed value.
Experiments:
Format in all cases: functional
Staphylococcus aureus [1] = assay: Minimum inhibitory concentration tested against Staphylococcus aureus 1199B strain
Summary of the method: (§1)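 MICs against S. aureus strains were read in µg/mL from a dilution series. Stated error for each MIC is ± one dilution.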

Staphylococcus aureus [2] = assay: Minimum inhibitory concentration tested against vancomycin-insensitive SA (GISA 992 strain); summary of the method: as §1
Staphylococcus aureus [3] = assay: Minimum inhibitory concentration tested against Staphylococcus aureus 1199-3 strain; summary of the method: as §1
Staphylococcus aureus [4] = assay: Minimum inhibitory concentration tested against methicillin resistant Staphylococcus aureus 494 strain (MRSA 494)
Summary of the method: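 MIC in µg/mL against drug-resistant S. aureus strains; error stated as ± one dilution.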

Staphylococcus aureus [5] = assay: Minimum inhibitory concentration tested against Staphylococcus aureus 1199 strain; summary of the method: as §1

## O=C(O)c1cn(C2CC2)c2cc(N3CCN(Cc4cccc(CN5CCN(c6cc7c(cc6F)c(=O)c(C(=O)O)cn7C6CC6)CC5)c4)CC3)c(F)cc2c1=O
Staphylococcus aureus [1]
  MIC: 0.125 µg/mL (≈ 0.163 µM)
Staphylococcus aureus [2]
  MIC: > 16 µg/mL
Staphylococcus aureus [3]
  MIC: 0.06 µg/mL (≈ 0.0784 µM)
Staphylococcus aureus [4]
  MIC: < 0.03 µg/mL
Staphylococcus aureus [5]
  MIC: 0.06 µg/mL (≈ 0.0784 µM)

## CCn1cc(C(=O)O)c(=O)c2cc(F)c(N3CCN(Cc4ccc(CN5CCN(c6cc7c(cc6F)c(=O)c(C(=O)O)cn7CC)CC5)cc4)CC3)cc21
Staphylococcus aureus [1]
  MIC: 1 µg/mL (≈ 1.35 µM)
Staphylococcus aureus [2]
  MIC: 4 µg/mL (≈ 5.4 µM)
Staphylococcus aureus [3]
  MIC: 0.06 µg/mL (≈ 0.081 µM)
Staphylococcus aureus [4]
  MIC: 0.06 µg/mL (≈ 0.081 µM)
Staphylococcus aureus [5]
  MIC: 0.06 µg/mL (≈ 0.081 µM)

## O=C(O)c1cn(C2CC2)c2cc(N3CCN(C/C=C/CN4CCN(c5cc6c(cc5F)c(=O)c(C(=O)O)cn6C5CC5)CC4)CC3)c(F)cc2c1=O
Staphylococcus aureus [1]
  MIC: 0.03 µg/mL (≈ 0.042 µM)
Staphylococcus aureus [2]
  MIC: > 16 µg/mL
Staphylococcus aureus [3]
  MIC: 0.06 µg/mL (≈ 0.0839 µM)
Staphylococcus aureus [4]
  MIC: 0.125 µg/mL (≈ 0.175 µM)
Staphylococcus aureus [5]
  MIC: 0.03 µg/mL (≈ 0.042 µM)

## O=C(O)c1cn(C2CC2)c2cc(N3CCNCC3)c(F)cc2c1=O [CIPROFLOXACIN]
Staphylococcus aureus [1]
  MIC: 8 µg/mL (≈ 24.1 µM)
Staphylococcus aureus [2]
  MIC: > 32 µg/mL
Staphylococcus aureus [3]
  MIC: 1 µg/mL (≈ 3.02 µM)
Staphylococcus aureus [4]
  MIC: 0.5 µg/mL (≈ 1.51 µM)

## CCn1cc(C(=O)O)c(=O)c2cnc(N3CCNCC3)nc21 [PIPEMIDIC ACID]
Staphylococcus aureus [1]
  MIC: > 16 µg/mL
Staphylococcus aureus [2]
  MIC: > 16 µg/mL
Staphylococcus aureus [3]
  MIC: > 16 µg/mL
Staphylococcus aureus [5]
  MIC: > 16 µg/mL

## CCn1cc(C(=O)O)c(=O)c2cc(F)c(N3CCN(Cc4ccc(CN5CCN(c6cc7c(cc6F)c(=O)c(C(=O)O)cn7C6CC6)CC5)cc4)CC3)cc21
Staphylococcus aureus [1]
  MIC: 0.06 µg/mL (≈ 0.0797 µM)
Staphylococcus aureus [2]
  MIC: 4 µg/mL (≈ 5.31 µM)
Staphylococcus aureus [3]
  MIC: < 0.03 µg/mL
Staphylococcus aureus [5]
  MIC: < 0.03 µg/mL

## CCn1cc(C(=O)O)c(=O)c2cc(F)c(N3CCN(C/C=C/CN4CCN(c5cc6c(cc5F)c(=O)c(C(=O)O)cn6CC)CC4)CC3)cc21
Staphylococcus aureus [1]
  MIC: 0.125 µg/mL (≈ 0.181 µM)
Staphylococcus aureus [2]
  MIC: > 16 µg/mL
Staphylococcus aureus [3]
  MIC: 0.125 µg/mL (≈ 0.181 µM)
Staphylococcus aureus [4]
  MIC: 0.125 µg/mL (≈ 0.181 µM)
Staphylococcus aureus [5]
  MIC: 0.25 µg/mL (≈ 0.362 µM)

## O=C(O)c1cn(C2CC2)c2cc(N3CCN(Cc4ccc(-c5ccc(CN6CCN(c7cc8c(cc7F)c(=O)c(C(=O)O)cn8C7CC7)CC6)cc5)cc4)CC3)c(F)cc2c1=O
Staphylococcus aureus [1]
  MIC: 8 µg/mL (≈ 9.51 µM)
Staphylococcus aureus [2]
  MIC: > 16 µg/mL
Staphylococcus aureus [3]
  MIC: 8 µg/mL (≈ 9.51 µM)
Staphylococcus aureus [5]
  MIC: 4 µg/mL (≈ 4.76 µM)

## O=C(O)c1cn(C2CC2)c2cc(N3CCN(Cc4ccc(CN5CCN(c6cc7c(cc6F)c(=O)c(C(=O)O)cn7C6CC6)CC5)cc4)CC3)c(F)cc2c1=O
Staphylococcus aureus [1]
  MIC: 0.125 µg/mL (≈ 0.163 µM)
Staphylococcus aureus [2]
  MIC: 4 µg/mL (≈ 5.23 µM)
Staphylococcus aureus [3]
  MIC: 0.125 µg/mL (≈ 0.163 µM)
Staphylococcus aureus [4]
  MIC: 0.125 µg/mL (≈ 0.163 µM)
Staphylococcus aureus [5]
  MIC: 0.125 µg/mL (≈ 0.163 µM)

## CCn1cc(C(=O)O)c(=O)c2cc(F)c(N3CCNCC3)cc21 [NORFLOXACIN]
Staphylococcus aureus [1]
  MIC: > 16 µg/mL
Staphylococcus aureus [2]
  MIC: > 16 µg/mL
Staphylococcus aureus [3]
  MIC: 4 µg/mL (≈ 12.5 µM)
Staphylococcus aureus [4]
  MIC: 2 µg/mL (≈ 6.26 µM)
Staphylococcus aureus [5]
  MIC: 0.5 µg/mL (≈ 1.57 µM)

## CCn1cc(C(=O)O)c(=O)c2cnc(N3CCN(Cc4ccc(CN5CCN(c6cc7c(cc6F)c(=O)c(C(=O)O)cn7C6CC6)CC5)cc4)CC3)nc21
Staphylococcus aureus [1]
  MIC: < 0.03 µg/mL
Staphylococcus aureus [2]
  MIC: 2 µg/mL (≈ 2.71 µM)
Staphylococcus aureus [3]
  MIC: < 0.03 µg/mL
Staphylococcus aureus [4]
  MIC: 0.125 µg/mL (≈ 0.17 µM)
Staphylococcus aureus [5]
  MIC: < 0.03 µg/mL

## CCn1cc(C(=O)O)c(=O)c2cnc(N3CCN(Cc4ccc(CN5CCN(c6ncc7c(=O)c(C(=O)O)cn(CC)c7n6)CC5)cc4)CC3)nc21
Staphylococcus aureus [1]
  MIC: 4 µg/mL (≈ 5.64 µM)
Staphylococcus aureus [2]
  MIC: 8 µg/mL (≈ 11.3 µM)
Staphylococcus aureus [3]
  MIC: 0.5 µg/mL (≈ 0.705 µM)
Staphylococcus aureus [4]
  MIC: 2 µg/mL (≈ 2.82 µM)
Staphylococcus aureus [5]
  MIC: 0.5 µg/mL (≈ 0.705 µM)

## O=C(O)c1cn(C2CC2)c2cc(N3CCN(Cc4cccc(CN5CCN(c6cc7c(cc6F)c(=O)c(C(=O)O)cn7C6CC6)CC5)n4)CC3)c(F)cc2c1=O
Staphylococcus aureus [1]
  MIC: < 0.03 µg/mL
Staphylococcus aureus [2]
  MIC: 8 µg/mL (≈ 10.4 µM)
Staphylococcus aureus [3]
  MIC: < 0.03 µg/mL
Staphylococcus aureus [4]
  MIC: 0.06 µg/mL (≈ 0.0783 µM)
Staphylococcus aureus [5]
  MIC: < 0.03 µg/mL

Reference: ChEMBL document CHEMBL1136390, “Piperazinyl-linked fluoroquinolone dimers possessing potent antibacterial activity against drug-resistant strains of Staphylococcus aureus” (2003)
